Most compounds without a hit are left out; they make up all but 3.5% or so of the library.
RGS4 pot: RGS4 potentiation or activation; 0.92% of 310,000 active; HEK293 M3R/inducible RGS4, carbachol calcium flux Fluo4; stronger effect = lower value; B-score at 10 µM;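 active = B-score of the integrated calcium signal more than 4 SD below the library mean, with starting fluorescence not abnormally high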;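 also: negative B-score means reduced calcium response which marks RGS4 activation or potentiation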
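System: HEK293 FlpIn-TREx cells, stable M3R, doxycycline-inducible RGS4. Timing: overnight RGS4 induction, 30 min dye load 37 °C, 20 min compound RT. Also added: carbachol, ECmax concentration. Measured by: Fluo4 fluorescence kinetic imaging of calcium. Evaluation: integrated calcium ratio converted to B score.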
MrgX1 antagonist: antagonists of human MrgX1 receptor; Q96LB2; MRGX1-HEK293 calcium flux, Fluo-4, BAM8-22 antagonism; stronger effect = lower value; B-score at 10 µM; 1.3% of 310,000 active; AID 588676;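 active = calcium-response B-score plate-corrected more than 3 library SD below zero, starting fluorescence within 5 deviations, no agonist response on first addition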;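 also: peak minus trough fluorescence over baseline after final BAM8-22 challenge near maximal dose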
Target sequence (Q96LB2 whole entry, looked up): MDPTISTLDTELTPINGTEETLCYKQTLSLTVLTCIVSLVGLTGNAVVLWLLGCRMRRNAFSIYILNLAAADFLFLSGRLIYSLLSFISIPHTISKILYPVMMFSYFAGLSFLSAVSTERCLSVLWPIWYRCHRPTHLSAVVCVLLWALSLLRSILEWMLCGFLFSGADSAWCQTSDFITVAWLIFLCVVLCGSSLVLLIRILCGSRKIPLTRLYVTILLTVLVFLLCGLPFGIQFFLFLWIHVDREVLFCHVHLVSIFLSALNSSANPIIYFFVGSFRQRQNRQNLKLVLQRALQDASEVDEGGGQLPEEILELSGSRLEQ
RGS4 block: inhibitors of human RGS4 | P49798 | B-score at 10 µM | HEK293 M3R/RGS4 inducible, Fluo-4 calcium flux; stronger effect = higher value; triggered by carbachol at its EC20 | 0.45% of 310,000 active;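 active = B-score, a plate-corrected calcium signal, over three deviations above library mean, with baseline fluorescence within five deviations of library mean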;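 also: RGS4 expression induced by doxycycline in cells with stable M3 receptor; B-score is computed from the integrated fluorescence ratio over baseline after carbachol; higher B-score means a larger calcium signal and so more RGS4 inhibition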
Target sequence (P49798 whole entry, looked up): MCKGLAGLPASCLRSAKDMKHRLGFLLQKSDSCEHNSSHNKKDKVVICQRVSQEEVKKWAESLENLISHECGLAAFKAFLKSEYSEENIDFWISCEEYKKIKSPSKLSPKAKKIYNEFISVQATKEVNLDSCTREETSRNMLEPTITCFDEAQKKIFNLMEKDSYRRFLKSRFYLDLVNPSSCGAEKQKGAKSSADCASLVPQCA
MrgX1 PAM: human MrgX1 positive allosteric modulation, primary screen | MrgX1-HEK293, Fluo-4 calcium flux, FDSS; stronger effect = higher value | B-score at 10 µM | 0.63% of 310,000 active | AID 588675;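 active = plate-corrected calcium response at least 3 library SD above typical, normal starting fluorescence, not activating the receptor alone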;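 also: compound read alongside a low EC10 to EC30 dose of BAM8-22 agonist; peak minus trough fluorescence over baseline measured at the second addition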
MrgX1 ag: activates human MrgX1 receptor signaling. MrgX1-HEK293 cells, Fluo-4 calcium fluorescence, agonist mode; stronger effect = higher value. B-score at 10 µM. 0.44% of 310,000 active. AID 588627;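 active = calcium response B-score plate-corrected fluorescence ratio at least 3 library SD, with starting fluorescence B-score inside 5 SD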
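Material – MrgX1-expressing HEK293 cells · Input – 15,000 cells seeded per well · Dosing – compound as first of three additions · Times – overnight seeding, then 1 h dark dye loading · Measured by – kinetic Fluo-4 NW fluorescence of intracellular calcium · Read-out – B-scored fluorescence response ratio · Benchmarks – positive and negative control wells on each plate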
RGS4 act valid: RGS4 activation, validation assay; HEK293 M3R/RGS4 inducible, carbachol calcium flux Fluo4; inhibition, % at 10 µM; shares compounds with RGS4 pot; 89% of 1,100 active;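 active = inhibition above 3 SD of the buffer control wells, cut at about 41% in these data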;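 also: signal is the integrated peak-minus-minimum Fluo4 fluorescence over baseline ratio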
M3R Ca counter: counter-screen for RGS4 activators: effect in non-induced cells; 82% of 1,100 active; AID 602283; shares compounds with RGS4 pot; inhibition, % at 10 µM; HEK293 M3R non-induced RGS4, Fluo4 calcium flux; after carbachol challenge at its EC90;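 active = inhibition exceeding 3 SD of buffer-only control wells, cut at about 26% in these data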;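 also: percent drop in integrated peak-minus-baseline over baseline Fluo4 ratio after carbachol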
Large screens that a line does not name were inactive (follow-up assays come after a bar, where shown).

CCOC(=O)C1CCN(c2c(C(=O)c3ccccc3)cnc3ccc(CC)cc23)CC1	RGS4 pot -7.7 | RGS4 act valid 90 | M3R Ca counter 43
COC(=O)c1ccc(CN2CCN(C3CCCC3)C(CCO)C2)cc1 (configuration not stated)	RGS4 pot -9.3 | RGS4 act valid 92 | M3R Ca counter 67
Cc1nc2nc(SCC(=O)NCCCN3CCCC3)nn2c(C)c1Cc1ccccc1Cl	RGS4 pot -8.25 | RGS4 act valid 77.5 | M3R Ca counter 42.3
CCCCCN(C(=O)CCC(=O)OCC(=O)NCc1cccc(OC)c1)c1c(N)n(CCCC)c(=O)[nH]c1=O	none
C(=N\c1nc2ccccc2n1Cc1ccccc1)/c1cccs1	RGS4 pot -9.8 | RGS4 act valid 76 | M3R Ca counter 41
Cn1ccnc1C1CCCCN1Cc1nc(Cc2cccc(C(F)(F)F)c2)no1 (configuration not stated)	RGS4 pot -10 | RGS4 act valid 78 | M3R Ca counter 40
CC1(C)CC(=O)C2=C(C1)N(c1ccc(Cl)cc1)C(=O)C2(O)C(F)(F)F (configuration not stated)	RGS4 pot -14 | RGS4 act valid 79 | M3R Ca counter 27
COc1ccc(C(=O)N2CCCC2)cc1S(=O)(=O)N1CCOCC1	none
CN(C)CC/C=C1\c2ccccc2COc2ccccc21	RGS4 pot -7.95 | RGS4 act valid 94.0 | M3R Ca counter 92.8
CCOC(=O)c1ccc(NC(=S)N2CCSC2c2ccc(Br)cc2)cc1 (configuration not stated)	RGS4 pot -8.1 | RGS4 act valid 92 | M3R Ca counter 91
Cc1ccc(S(=O)(=O)NCCN2CCOCC2)c(C)c1C	none
O=C(COc1ccccc1)Nc1ccccc1N1CCN(c2ccc(F)cc2)CC1	RGS4 pot -9.1 | RGS4 act valid 61 | M3R Ca counter inactive
CCN(CC(=O)Nc1cccc(S(=O)(=O)N2CCOCC2)c1)Cc1ccccc1	none
Cc1onc(-c2ccccc2)c1C(=O)NC(=S)NNC(=O)c1ccc(O)cc1O	none
COc1ccc(OC)c(/C=C/c2nc3ccccc3[nH]c2=O)c1	RGS4 pot -7.7 | RGS4 act valid 60 | M3R Ca counter 44
CCN1CCN(CCn2c(=S)[nH]c3ccccc3c2=O)CC1	RGS4 pot -7.82 | RGS4 act valid 85.0 | M3R Ca counter 59.3
Cc1cccc(C(=O)OCC(=O)N2CCC(c3ccccc3)=N2)c1O	none
COc1ccc2nc(Nc3ccc4c(c3)OCO4)sc2c1	none
C=CCN=c1scc(-c2ccc(F)cc2)n1/N=C/c1ccccn1	none
O=C(O)c1cccc(Nc2nc(Nc3ccccc3)nc(N3CCCC3)n2)c1	none
N=c1c2c(-c3ccccc3)c(-c3ccccc3)oc2ncn1CCN1CCOCC1	RGS4 pot -9 | RGS4 act valid 58 | M3R Ca counter 84
COC(=O)c1ccc(N(CC(=O)NC2CCCC2)C(=O)c2ccc(C)s2)cc1	RGS4 pot -8.9 | RGS4 act valid inactive | M3R Ca counter inactive
CCOC(=O)c1sc2nc(C)nc(NCc3ccc(Cl)cc3)c2c1C	RGS4 pot -7.8 | RGS4 act valid 90 | M3R Ca counter 42
CCCC(O)(CCN1CCOCC1)c1ccc(Br)cc1 (configuration not stated)	RGS4 pot -9 | RGS4 act valid 91 | M3R Ca counter 78
CSCC[C@H](NC(=O)OC(C)(C)C)C(=O)N/N=C/c1ccc2nccnc2c1	RGS4 pot -12 | RGS4 act valid inactive | M3R Ca counter inactive
CCOC(=O)C1=C(Cc2ccc(Cl)cc2)C(=O)c2ccccc2C1=O	RGS4 pot -9.3, MrgX1 antagonist -4.5 | RGS4 act valid 86 | M3R Ca counter 30
Cc1ccc(N/C(N)=N/c2nc3c(c(=O)[nH]2)CCCC3)c(C)c1	none
CCC(C(=O)OCC(=O)Nc1cc(Cl)cc(Cl)c1)c1ccccc1 (configuration not stated)	RGS4 pot -8.4 | RGS4 act valid 74 | M3R Ca counter 26
COc1cc(/C=C2\C(=O)ON=C2c2ccccc2)cc(OC)c1OC	none
COc1ccc(N(CC(=O)NCCSc2ccc(C)cc2)S(=O)(=O)c2ccccc2)c(OC)c1	RGS4 pot -12 | RGS4 act valid 73 | M3R Ca counter inactive
O=C(/C=C/c1ccccn1)c1ccc(Br)cc1O	none (no result: RGS4 pot, RGS4 block)
CCOC(=O)c1cnc2ccccc2c1NCc1ccco1	RGS4 pot -9.7 | RGS4 act valid 94 | M3R Ca counter 92
COc1ccc(OC)c(-c2csc(NC(=O)c3ccc(F)cc3)n2)c1	RGS4 pot -8.3 | RGS4 act valid 82 | M3R Ca counter 52
O=C(NCCOc1ccc(F)cc1)c1ccccc1SCc1ccccc1	RGS4 pot -7.7 | RGS4 act valid 92 | M3R Ca counter 74
O=C(OCC(O)COC(=O)c1cccnc1)c1cccnc1	none
Cc1cccc(NS(=O)(=O)c2ccc(C(=O)N3CCN(c4ccccc4O)CC3)cc2)c1C	RGS4 pot -8.3 | RGS4 act valid 85 | M3R Ca counter 70
O=C1CN(C(=O)c2ccc3nc(Cc4cccc(Cl)c4)oc3c2)CCN1	none
COc1ccc(-c2cc(C(F)(F)F)n3ncc(C(=O)NCc4ccco4)c3n2)cc1	none
CCOC(=O)C(=O)NNc1ccc(Cl)cc1	none
O=c1c2cc(Br)ccc2nc2n1CCCCC2	RGS4 pot -8.9 | RGS4 act valid 80 | M3R Ca counter 30
CC(C)Cn1c(-c2ccc(F)cc2)n[nH]c1=S	RGS4 pot -8.5 | RGS4 act valid 62 | M3R Ca counter 84
CN(C)CCCNC(=O)c1ccc(-c2nc(-c3ccc(Cl)cc3)cs2)cc1	RGS4 pot -8.2 | RGS4 act valid 96 | M3R Ca counter 98
CC1(C)Cc2c(C#N)c(N3CCOCC3)nc(-c3ccccc3)c2CO1	none
Cc1ccc(NC(=O)C2CCCN2C(=O)OCc2ccccc2)c(O)c1 (configuration not stated)	none
O=C(COc1ccc(Cl)cc1Cl)NCCCCc1ccccc1	none
COC(=O)c1cc(COc2ccc3c4c(c(=O)oc3c2)CCC4)c(C)o1	none
Cc1ccc(Oc2ccc(S(=O)(=O)N3CCOCC3)cc2C(N)=O)c(-n2nc3ccccc3n2)c1	none
O=C(NCc1ccccc1Cl)c1cc(=O)[nH]c2ccccc12	none
OCCc1c[nH]c2ccc(OCc3ccccc3)cc12	none
COc1ccc(-c2noc(CN3CCCCC3c3nccn3C)n2)cc1 (configuration not stated)	RGS4 pot -7.6 | RGS4 act valid 66 | M3R Ca counter 84
CCc1ccc(C(=O)NNC(=O)c2c(CC)noc2C)cc1	none
COc1ccc(C(C[N+](=O)[O-])c2c(C)cc3ccccn23)cc1 (configuration not stated)	none
COCCOC(=O)c1c(C)oc2ccc(OC(=O)c3ccc4c(c3)OCO4)cc12	RGS4 pot -8.4 | RGS4 act valid 90 | M3R Ca counter 59

High-throughput results (PubChem BioAssay)
